According to ChEMBL document CHEMBL1275244, “Antimicrobial resistance among respiratory pathogens in Spain: latest data and changes over 11 years (1996-1997 to 2006-2007)” (2010):
Converted amounts (≈) assume the structure as drawn.

How the values were obtained:
Assay type in all cases: functional
[1] = test system: Streptococcus pneumoniae; assay: Antimicrobial activity against Streptococcus pneumoniae clinical isolates by based on po dosed broth dilution method
Procedure, shortened: (§1)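 Isolates kept frozen at −70°C in duplicate and revived by hot-loop touching. MICs by the CLSI broth microdilution method active in the year of study, with S. pneumoniae ATCC 49619 as control. Categories assigned with CLSI M100-S19 breakpoints.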

[2] = test system: Streptococcus pneumoniae; assay: Antimicrobial activity against Streptococcus pneumoniae clinical isolates assessed as susceptible isolates by based on po dosed broth dilution method; procedure, shortened: as §1
[3] = test system: Streptococcus pneumoniae; assay: Antimicrobial activity against Streptococcus pneumoniae clinical isolates assessed as resistant isolates by based on po dosed broth dilution method
Procedure, shortened: (§2)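 S. pneumoniae clinical isolates were kept frozen at −70°C in duplicate and recovered by hot-loop touching to avoid repeated freeze-thaw. MICs were measured by CLSI broth microdilution as in force in the study year, with S. pneumoniae ATCC 49619 as control strain. Susceptibility categories were interpreted using CLSI M100-S19 breakpoints.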

[4] = test system: Streptococcus pneumoniae; assay: Antimicrobial activity against Streptococcus pneumoniae clinical isolates assessed as susceptible isolates by po dosed PK/PD technique
[5] = test system: Streptococcus pneumoniae; assay: Antimicrobial activity against Streptococcus pneumoniae clinical isolates by based on parenterally dosed broth dilution method; procedure, shortened: as §1
[6] = test system: Streptococcus pneumoniae; assay: Antimicrobial activity against Streptococcus pneumoniae clinical isolates assessed as susceptible isolates by based on parenterally dosed broth dilution method; procedure, shortened: as §1
[7] = test system: Streptococcus pneumoniae; assay: Antimicrobial activity against Streptococcus pneumoniae clinical isolates assessed as resistant isolates by based on parenterally dosed broth dilution method in presence of beta-lactamase inhibitor clavulanic acid; procedure, shortened: as §2
[8] = test system: Streptococcus pneumoniae; assay: Antimicrobial activity against Streptococcus pneumoniae clinical isolates assessed as susceptible isolates by based on parenterally dosed PK/PD technique
[9] = test system: Streptococcus pyogenes; assay: Antimicrobial activity against Streptococcus pyogenes clinical isolates by broth dilution method
[10] = test system: Haemophilus influenzae; assay: Antimicrobial activity against Haemophilus influenzae clinical isolates by based on po dosed broth dilution method
Procedure, shortened: (§3)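 H. influenzae clinical isolates were stored at −70°C in duplicate and recovered by the hot-loop touching method without repeated thawing. MICs were determined by CLSI broth microdilution in Haemophilus test medium, following the method current in the study year. Each medium batch was checked for growth support with H. influenzae ATCC 10211. Controls were H. influenzae ATCC 49247 and ATCC 49766 and E. coli ATCC 35218. Categories were assigned per CLSI M100-S19.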

[11] = test system: Haemophilus influenzae; assay: Antimicrobial activity against Haemophilus influenzae clinical isolates assessed as susceptible isolates by based on po dosed broth dilution method
Procedure, shortened: (§4)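 Clinical isolates stored in duplicate at −70°C and recovered by the hot-loop touching method. MICs by the CLSI broth microdilution method current in the study year, in Haemophilus test medium (HTM). Growth support of HTM checked with H. influenzae ATCC 10211. Controls were H. influenzae ATCC 49247 and ATCC 49766 and E. coli ATCC 35218. Susceptibility interpreted per CLSI M100-S19.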

[12] = test system: Haemophilus influenzae; assay: Antimicrobial activity against Haemophilus influenzae clinical isolates assessed as resistant isolates by based on po dosed broth dilution method; procedure, shortened: as §3
[13] = test system: Haemophilus influenzae; assay: Antimicrobial activity against Haemophilus influenzae clinical isolates by based on po dosed PK/PD technique
[14] = test system: Streptococcus pneumoniae; assay: Antimicrobial activity against Streptococcus pneumoniae clinical isolates by broth dilution method
[15] = test system: Streptococcus pneumoniae; assay: Antimicrobial activity against Streptococcus pneumoniae clinical isolates assessed as susceptible isolates by broth dilution method; procedure, shortened: as §1
[16] = test system: Streptococcus pneumoniae; assay: Antimicrobial activity against Streptococcus pneumoniae clinical isolates assessed as resistant isolates by broth dilution method
[17] = test system: Streptococcus pneumoniae; assay: Antimicrobial activity against Streptococcus pneumoniae clinical isolates assessed as susceptible isolates by PK/PD technique
[18] = test system: Haemophilus influenzae; assay: Antimicrobial activity against Haemophilus influenzae clinical isolates by broth dilution method
[19] = test system: Haemophilus influenzae; assay: Antimicrobial activity against Haemophilus influenzae clinical isolates assessed as susceptible isolates by broth dilution method
[20] = test system: Haemophilus influenzae; assay: Antimicrobial activity against Haemophilus influenzae clinical isolates assessed as resistant isolates by broth dilution method
[21] = test system: Haemophilus influenzae; assay: Antimicrobial activity against Haemophilus influenzae clinical isolates assessed as susceptible isolates by PK/PD technique
[22] = test system: Streptococcus pyogenes; assay: Antimicrobial activity against Streptococcus pyogenes clinical isolates assessed as susceptible isolates by broth dilution method
Procedure, shortened: (§5)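 S. pyogenes clinical isolates held at −70°C in duplicate and recovered by hot-loop touching. MICs by the CLSI broth microdilution method in force in the study year, interpreted per CLSI M100-S19.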

[23] = test system: Streptococcus pyogenes; assay: Antimicrobial activity against Streptococcus pyogenes clinical isolates assessed as resistant isolates by broth dilution method
Procedure, shortened: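 S. pyogenes clinical isolates were held at −70°C in duplicate and revived by the hot-loop touching method. MICs were obtained by the CLSI broth microdilution procedure active in the year of study. Resistance was interpreted according to CLSI M100-S19.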

[24] = test system: Streptococcus pneumoniae; assay: Antimicrobial activity against Streptococcus pneumoniae clinical isolates by broth dilution method in presence of beta-lactamase inhibitor clavulanic acid; procedure, shortened: as §1
[25] = test system: Streptococcus pneumoniae; assay: Antimicrobial activity against Streptococcus pneumoniae clinical isolates assessed as susceptible isolates by broth dilution method in presence of beta-lactamase inhibitor clavulanic acid; procedure, shortened: as §1
[26] = test system: Streptococcus pneumoniae; assay: Antimicrobial activity against Streptococcus pneumoniae clinical isolates assessed as resistant isolates by broth dilution method in presence of beta-lactamase inhibitor clavulanic acid; procedure, shortened: as §2
[27] = test system: Streptococcus pneumoniae; assay: Antimicrobial activity against Streptococcus pneumoniae clinical isolates assessed as susceptible isolates by PK/PD technique in presence of beta-lactamase inhibitor clavulanic acid
[28] = test system: Streptococcus pyogenes; assay: Antimicrobial activity against Streptococcus pyogenes clinical isolates by broth dilution method in presence of beta-lactamase inhibitor clavulanic acid; procedure, shortened: as §5
[29] = test system: Haemophilus influenzae; assay: Antimicrobial activity against Haemophilus influenzae clinical isolates by broth dilution method in presence of beta-lactamase inhibitor clavulanic acid; procedure, shortened: as §4
[30] = test system: Haemophilus influenzae; assay: Antimicrobial activity against Haemophilus influenzae clinical isolates assessed as susceptible isolates by broth dilution method in presence of beta-lactamase inhibitor clavulanic acid; procedure, shortened: as §4
[31] = test system: Haemophilus influenzae; assay: Antimicrobial activity against Haemophilus influenzae clinical isolates assessed as resistant isolates by broth dilution method in presence of beta-lactamase inhibitor clavulanic acid; procedure, shortened: as §3
[32] = test system: Haemophilus influenzae; assay: Antimicrobial activity against Haemophilus influenzae clinical isolates assessed as susceptible isolates by PK/PD technique in presence of beta-lactamase inhibitor clavulanic acid
[33] = test system: Streptococcus pneumoniae; assay: Antimicrobial activity against Streptococcus pneumoniae clinical isolates assessed as susceptible isolates by PK/PD technique in presence of […] beta-lactamase inhibitor clavulanic acid
[34] = test system: Haemophilus influenzae; assay: Antimicrobial activity against Haemophilus influenzae clinical isolates assessed as susceptible isolates by PK/PD technique in presence […] of beta-lactamase inhibitor clavulanic acid; set-up: scale not given: the % may be the effect or the level left

Row | SMILES | MIC50 [9] | MIC90 [9] | MIC50 [14] | MIC90 [14] | Activity [15] | Activity [16] | Activity [17] | MIC50 [18] | MIC90 [18] | Activity [19] | Activity [20] | Activity [21] | Activity [22] | Activity [23] | also measured
1 | CO/N=C(\C(=O)N[C@@H]1C(=O)N2C(C(=O)O)=C(COC(N)=O)CS[C@H]12)c1ccco1 [CEFUROXIME] | ≤ 0.015 µg/mL | ≤ 0.015 µg/mL |  |  |  |  |  |  |  |  |  |  |  |  | MIC50 [1]: ≤ 0.015 µg/mL; MIC90 [1]: 1 µg/mL (≈ 2.36 µM); Activity [2]: 94.5%; Activity [3]: 1.3%; Activity [4]: 94.5%; MIC50 [5]: ≤ 0.015 µg/mL; MIC90 [5]: 1 µg/mL (≈ 2.36 µM); Activity [6]: 83.8%; Activity [7]: 5.5%; Activity [8]: 99.3%; MIC50 [10]: 0.5 µg/mL (≈ 1.18 µM); MIC90 [10]: 1 µg/mL (≈ 2.36 µM); Activity [11]: 99.3%; Activity [12]: 0.1%; Activity [13]: 91.4%
2 | N[C@@H](C(=O)N[C@@H]1C(=O)N2C(C(=O)O)=C(Cl)CS[C@H]12)c1ccccc1 [CEFACLOR ANHYDROUS] | 0.03 µg/mL (≈ 0.0816 µM) | < 0.06 µg/mL | 0.125 µg/mL (≈ 0.34 µM) | 16 µg/mL (≈ 43.5 µM) | 79.1% | 19% | 75.9% | 1 µg/mL (≈ 2.72 µM) | 4 µg/mL (≈ 10.9 µM) | 97.8% | 0% | 25.8% |  |  | 
3 | CC1(C)S[C@@H]2[C@H](NC(=O)[C@H](N)c3ccccc3)C(=O)N2[C@H]1C(=O)O [AMPICILLIN] | ≤ 0.015 µg/mL | ≤ 0.015 µg/mL | ≤ 0.015 µg/mL | 2 µg/mL (≈ 5.72 µM) |  |  | 93.4% | 0.12 µg/mL (≈ 0.343 µM) | 4 µg/mL (≈ 11.4 µM) | 83.9% | 13.3% | 86.7% | 100% | 0% | 
4 | C[C@H]1COc2c(N3CCN(C)CC3)c(F)cc3c(=O)c(C(=O)O)cn1c23.C[C@H]1COc2c(N3CCN(C)CC3)c(F)cc3c(=O)c(C(=O)O)cn1c23.O [LEVOFLOXACIN] | 0.125 µg/mL | 0.25 µg/mL | 0.125 µg/mL | 0.25 µg/mL | 97.6% | 0.5% | 97.7% | ≤ 0.015 µg/mL | ≤ 0.015 µg/mL | 99.9% | 0.1% | 99.9% | 100% | 0% | 
5 | CC1(C)S[C@@H]2[C@H](NC(=O)[C@H](N)c3ccc(O)cc3)C(=O)N2[C@H]1C(=O)O [AMOXICILLIN] |  |  |  |  |  |  |  |  |  |  |  |  |  |  | MIC50 [24]: ≤ 0.015 µg/mL; MIC90 [24]: 1 µg/mL; Activity [25]: 94.8%; Activity [26]: 1.2%; Activity [27]: 94.8%; MIC50 [28]: ≤ 0.015 µg/mL; MIC90 [28]: ≤ 0.015 µg/mL; MIC90 [29]: 1 µg/mL; MIC50 ([29]; Haemophilus influenzae): 0.25 µg/mL; Activity [30]: 99.7%; Activity [31]: 0.3%; Activity [32]: 97.5%; Activity [33]: 98.8%; Activity [34]: 99.7%
